NPY-Y2 PAM-ag = potentiators or agonists of human neuropeptide Y receptor Y2; cells expressing NPY-Y2, potentiator/agonist read-out; activation, % at 3.6 µM; hit rate 0.45% among 220,000; AID 1359; in the data active = activation above about 27%;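 also: cells stimulated with NPY near EC25 plus isoproterenol at EC100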
NPY1 pot ag = human NPY-Y1 potentiation or agonism, primary screen; NPY-Y1 expressing cells, potentiator/agonist activation; activation, % at 3.6 µM; hit rate 0.37% among 220,000; AID 1304; in the data active = activation above about 33%, passing the limit was not always enough;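 also: cells stimulated with NPY at EC10 then isoproterenol at EC100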
NPY Y2 blocker = blocks the human neuropeptide Y Y2 receptor | inhibition, % at 2.7 µM | NPY-Y2 expressing cells, antagonist mode | hit rate 0.99% among 140,000 | AID 793; in the data active = inhibition above about 17%
Wee1 stabilizer = blocks degradation of human Wee1 kinase | HeLa Luc-Wee1K328M stability, luciferase luminescence; 100% = proteasome inhibitor MG132 effect | reporter increase, % at 5 µM | hit rate 1.2% among 220,000 | P30291 | AID 1321;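 active = activation above the mean of all tested compounds plus 3 SD, set per screening run, cut at about 8.8% in these data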;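 also: cells exposed to compound for 20 h before luminescence read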
Target sequence (P30291 whole entry K328M): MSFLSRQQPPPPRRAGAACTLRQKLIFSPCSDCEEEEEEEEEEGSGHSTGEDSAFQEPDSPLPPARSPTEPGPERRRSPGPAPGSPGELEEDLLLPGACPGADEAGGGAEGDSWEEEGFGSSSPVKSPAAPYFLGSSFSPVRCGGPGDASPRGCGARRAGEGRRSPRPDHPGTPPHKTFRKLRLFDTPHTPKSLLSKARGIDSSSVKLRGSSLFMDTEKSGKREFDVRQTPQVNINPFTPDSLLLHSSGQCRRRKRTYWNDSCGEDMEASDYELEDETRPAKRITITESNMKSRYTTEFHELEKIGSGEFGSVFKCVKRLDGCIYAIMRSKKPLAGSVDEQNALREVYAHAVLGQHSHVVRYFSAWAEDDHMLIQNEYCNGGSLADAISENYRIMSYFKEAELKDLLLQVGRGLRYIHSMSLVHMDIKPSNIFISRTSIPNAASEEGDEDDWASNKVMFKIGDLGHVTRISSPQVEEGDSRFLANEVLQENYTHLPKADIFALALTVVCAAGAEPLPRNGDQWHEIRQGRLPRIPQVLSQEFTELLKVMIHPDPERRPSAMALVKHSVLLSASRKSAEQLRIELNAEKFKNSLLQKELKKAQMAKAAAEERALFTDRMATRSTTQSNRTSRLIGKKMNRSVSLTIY
Hsp70 act = Hsp70 transcriptional activation, primary screen; HeLa Hsp70 promoter luciferase reporter, luminescence; scaled: vehicle 0, proteasome-inhibitor control 100%; hit rate 0.04% among 200,000; activation, % at 10 µM; AID 1203;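 active = activation above the mean across all tested compounds plus 3 SD, cutoff set per campaign, cut at about 5.5% in these data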
NPY Y1 blocker = antagonists of human neuropeptide Y receptor Y1; P25929; HEK293-CNG Y1 cells, membrane potential fluorescence; NPY at EC95, then isoproterenol; inhibition, % at 3.6 µM; hit rate 1% among 200,000; AID 1040;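 active = inhibition above the campaign mean inhibition of all tested compounds plus 3 SD, cut at about 20% in these data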
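Material: Y1- and CNG-channel-expressing HEK293 cells / Probe or stimulus: NPY 25 nM then isoproterenol 1 µM plus Ro 20-1724 25 µM / Doses: 3.6 µM single dose, DMSO 0.4% / Schedule: compound incubation 1 h at room temperature, readout 45 min post-stimulation / Signal: membrane potential fluorescence / Benchmarks: isoproterenol-only wells as full block versus NPY-plus-isoproterenol wells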
Wee1 degr conf = human Wee1 degradation inhibition, confirmation | AID 1410 | activation, % at 5 µM | shares compounds with Wee1 stabilizer | HeLa Luc-Wee1K328M degradation, luminescence; vehicle 0%, proteasome-blocked wells 100% | hit rate 4% among 1,100; in the data active = activation above about 8.9%
NPY-Y2 pot conf = human NPY-Y2 potentiation or agonism, confirmation; shares compounds with NPY-Y2 PAM-ag; cell-based NPY-Y2 potentiator/agonist assay; activation, % at 3.6 µM; hit rate 20% among 450; in the data active = activation above about 33%
NPY-Y1 potentiator = NPY-Y1 potentiation or agonism as NPY-Y2 counter-screen; shares compounds with NPY-Y2 PAM-ag; Y1 HEK293-CNG cells, membrane potential fluorescence; activation, % at 3.6 µM; hit rate 20% among 450; in the data active = activation above about 45%;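 also: cells stimulated with submaximal NPY then isoproterenol with phosphodiesterase inhibitor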
NPY-Y1 ag 2 = counter-screen for NPY-Y2 potentiators: agonists of human NPY-Y1; shares compounds with NPY-Y2 PAM-ag; HEK293 Y1-CNGC, membrane potential fluorescence, agonism; activation, % at 3.6 µM; hit rate 37% among 450; AID 1702;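 active = activation above the mean of DMSO-only control wells plus 3 SD, cut at about 18% in these data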;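 also: cells stimulated with 1 µM isoproterenol plus the PDE inhibitor Ro 20-1724; Y1 agonists lower the membrane potential dye signal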
CNGC inh = cyclic nucleotide gated channel inhibition as counter-screen | shares compounds with NPY-Y2 PAM-ag | HEK293-CNG parental, isoproterenol cAMP, membrane potential fluorescence | inhibition, % at 3.6 µM | hit rate 32% among 450;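 active = inhibition above the control-well mean plus 3 SD of those wells, cut at about 22% in these data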
NPY-Y2 ag 2 = NPY-Y2 agonism, counter-screen for Y2 potentiators; shares compounds with NPY-Y2 PAM-ag; HEK293 Y2/CNGC cells, membrane potential fluorescence, agonist mode; activation, % at 3.6 µM; hit rate 56% among 450;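 active = activation above the mean of solvent-only control wells plus 3 SD, cut at about 10% in these data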;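 also: cells stimulated by isoproterenol with no NPY added so direct agonism is tested; agonism lowers probe fluorescence through less cAMP and CNG channel opening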
Hits are given with their value; - = inactive; . = no result shown. An excerpt weighted towards active compounds, which were near 3% of everything screened.

SMILES	NPY-Y2 PAM-ag	NPY1 pot ag	NPY Y2 blocker	Wee1 stabilizer	Hsp70 act	NPY Y1 blocker	Wee1 degr conf	others
CC(=Nc1ccc2c(c1)CCC2)c1c(O)n(-c2ccccc2)c(=O)[nH]c1=O	-	-	.	-	.	.	.
Cc1cc(NC(=O)CCC(=O)N2CCC3(CC2)OCCO3)no1	-	-	-	-	-	-	.
CN1CCN(c2ccc([N+](=O)[O-])cc2Cl)CC1	-	-	.	-	-	-	.
Cc1cc(C)n(-c2ccc(NN=C(C#N)C#N)cc2)n1	42	-	.	-	.	.	.	NPY-Y2 pot conf=-;NPY-Y1 potentiator=-;NPY-Y1 ag 2=-;CNGC inh=-;NPY-Y2 ag 2=-
O=C1NC(=O)C2(C(=O)N1)C(c1ccc(F)cc1)NC(=S)NC2c1ccc(F)cc1 (stereo unspecified)	-	-	-	-	-	-	.
O=P(c1ccccc1)(c1nc2ccccc2s1)N1CCOCC1 (stereo unspecified)	-	-	-	-	-	-	.
CC(C)(C)c1cc([N+](=O)[O-])cc(C(C)(C)C)c1O	45	-	.	-	-	-	.	NPY-Y2 pot conf=-;NPY-Y1 potentiator=-;NPY-Y1 ag 2=-;CNGC inh=-;NPY-Y2 ag 2=-
CC1CC(OC(=O)c2ccccc2)CC(C)N1C (stereo unspecified)	-	-	-	-	-	-	.
O=C(C(=O)N1CCOCC1)c1cn(Cc2ccc(F)cc2)c2ccccc12	-	-	.	12	.	.	-
CSc1nc(N2CCN(C)CC2)c2ccccc2n1	-	-	.	15	-	-	-
O=C(N/N=C/c1c(O)n(-c2cccc3ccccc23)c(=O)[nH]c1=O)c1ccncc1	-	-	.	-	.	.	.
O=c1c2ccccc2nc(/C=C/c2ccc(O)cc2)n1-c1cccc(O)c1	-	-	.	12	-	-	-
CCN1CCN(c2nc3ccccc3s2)CC1	-	-	-	15	-	-	-
Cc1ccc(-n2c(/C=C/c3ccc4c(c3)OCO4)nc3ccccc3c2=O)cc1	-	-	-	11	-	-	-
CN1C2CCC1CC(OC(=O)c1ccc([N+](=O)[O-])cc1)C2 (stereo unspecified)	-	-	-	13	-	-	-

High-throughput results deposited in PubChem by The Scripps Research Institute Molecular Screening Center.
